pIC50: −log10 of the molar value. The source made the active and inactive calls. The calls are words filed in the database; no cut-off is given here.
Experiments:
[1] = Inhibition of beta-naphthoflavone-induced Cyp1A in rat […] cell; type: cell-based
Procedure, shortened: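 Enzyme source: homogenates of β-naphthoflavone-induced H4IIE rat hepatoma cells. Cyp1A activity measured as dealkylation of 3-cyano-7-ethoxycoumarin to fluorescent 3-cyano-7-hydroxycoumarin, expressed in nmol/min/mg protein. α-Naphthoflavone positive control. Dose-response to IC50; percent inhibition given at 50 µM final concentration.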

[2] = biological target: T1, Aromatase (Homo sapiens, UniProt P11511); assay: Inhibition of human recombinant aromatase at 50 uM
T1 sequence (P11511 whole entry): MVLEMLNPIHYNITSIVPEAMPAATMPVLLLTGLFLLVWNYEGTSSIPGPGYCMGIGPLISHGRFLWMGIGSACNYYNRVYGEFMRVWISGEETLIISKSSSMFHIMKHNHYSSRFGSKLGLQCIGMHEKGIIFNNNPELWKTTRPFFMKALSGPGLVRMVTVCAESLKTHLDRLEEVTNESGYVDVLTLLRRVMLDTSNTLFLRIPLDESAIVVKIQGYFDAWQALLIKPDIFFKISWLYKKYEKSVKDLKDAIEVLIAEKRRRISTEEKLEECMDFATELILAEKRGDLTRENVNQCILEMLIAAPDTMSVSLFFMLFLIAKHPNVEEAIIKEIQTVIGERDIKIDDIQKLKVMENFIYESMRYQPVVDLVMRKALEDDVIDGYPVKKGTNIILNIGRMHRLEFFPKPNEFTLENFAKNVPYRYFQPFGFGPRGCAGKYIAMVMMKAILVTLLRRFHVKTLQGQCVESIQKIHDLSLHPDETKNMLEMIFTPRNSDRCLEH

[3] = DPPH radical scavenging activity upto 250 uM; type: functional
Procedure, shortened: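 Photometric reaction with stable DPPH free radical in microplate format, compounds up to 250 µM.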

[4] = Superoxide anion radical scavenging activity upto 50 uM; type: functional
Procedure, shortened: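 Superoxide anion generated by xanthine oxidase oxidising hypoxanthine to uric acid; scavenging tested up to 50 µM.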

[5] = test system: Cyp1A (Rattus norvegicus); assay: Inhibition of beta-naphthoflavone-induced Cyp1A in rat H4IIE cell at 50 uM; conditions: H4IIE cells with beta-naphthoflavone-induced Cyp1A
[6] = biological target: Prostaglandin G/H synthase 1 (Homo sapiens) (UniProt P23219); assay: Inhibition of COX1 at 100 uM
Sequence of Prostaglandin G/H synthase 1 (Homo sapiens) (P23219 whole entry): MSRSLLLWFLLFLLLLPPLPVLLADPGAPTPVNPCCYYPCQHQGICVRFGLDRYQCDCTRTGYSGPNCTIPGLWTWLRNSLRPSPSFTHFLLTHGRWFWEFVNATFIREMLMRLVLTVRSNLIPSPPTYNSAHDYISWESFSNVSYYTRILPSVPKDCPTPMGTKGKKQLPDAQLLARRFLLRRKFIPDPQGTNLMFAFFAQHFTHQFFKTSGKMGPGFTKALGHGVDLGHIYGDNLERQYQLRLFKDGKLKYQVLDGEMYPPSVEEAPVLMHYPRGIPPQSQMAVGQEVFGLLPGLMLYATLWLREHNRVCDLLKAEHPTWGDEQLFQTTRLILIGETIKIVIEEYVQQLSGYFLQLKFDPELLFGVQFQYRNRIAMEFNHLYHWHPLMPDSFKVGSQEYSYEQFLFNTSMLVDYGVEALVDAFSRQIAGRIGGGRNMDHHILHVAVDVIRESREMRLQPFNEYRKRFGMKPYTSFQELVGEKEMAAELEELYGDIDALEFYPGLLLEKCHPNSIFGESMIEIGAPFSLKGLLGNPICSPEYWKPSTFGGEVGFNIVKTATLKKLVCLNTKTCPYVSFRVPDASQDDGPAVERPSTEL
Procedure, shortened: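 COX-1 (prostaglandin G/H synthase) activity followed by oxygen consumption during conversion of arachidonic acid to prostaglandins; single concentration 100 µM; IC50 only if inhibition exceeds 50%.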

[7] = Cytotoxicity against mouse Hepa 1c1c7 cells upto 50 uM; type: cell-based
Procedure, shortened: (§1)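 Hepa 1c1c7 murine hepatoma cultures exposed in parallel with the QR induction assay; tested up to 400 µM for one hydroxanthone and up to 50 µM for the others; cytotoxicity judged alongside QR specific activity.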

[8] = Cytotoxicity against mouse Hepa 1c1c7 cells upto 400 uM; type: cell-based; procedure, shortened: as §1
[9] = biological target: T1, Aromatase; assay: Inhibition of human recombinant aromatase

SMILES | pIC50 [1] | inhibition at 50 µM [2] [%] | Activity [3] | Activity [4] | inhibition at 50 µM [5] [%] | inhibition [6] [%] | Activity [7] | Activity [8] | pIC50 [9]
O=c1cc(-c2ccccc2)oc2c1ccc1ccccc12 [ALPHA-NAPHTHOFLAVONE] | 8.46 |  |  |  |  |  |  |  | 
Cc1cc(O)c(C(=O)c2c(O)cccc2O)c(C(=O)O)c1 [MONODICTYPHENONE] | < 4.30 | 25 | inactive | inactive | 28 | < 50 |  |  | 
C[C@H]1C[C@H](O)[C@@H]2C(=O)c3c(O)cccc3O[C@]2(C)[C@H]1O [MONODICTYSIN B] | 4.63 | 9 | inactive | inactive |  | < 50 | Not Active |  | 
Cc1cc(C(=O)O)c2c(=O)c3c(O)cccc3oc2c1 [MONODICTYXANTHONE] | 4.46 | 37 | inactive | inactive |  | < 50 |  |  | 
Cc1cc(O)c2c(c1)O[C@]1(C)[C@@H](O)[C@@H](O)C[C@H](O)[C@@H]1C2=O [MONODICTYSIN A] | < 4.30 | 32 | inactive | inactive | 40 | < 50 |  | Not Active | 
COc1cc(O)c2c(c1)O[C@]1(C)[C@@H](O)[C@@H](C)C[C@H](O)[C@@H]1C2=O [MONODICTYSIN C] | 5.52 |  | inactive | inactive |  | < 50 | Not Active |  | 4.55

Source: ChEMBL document CHEMBL1142864, “Potential cancer chemopreventive in vitro activities of monomeric xanthone derivatives from the marine algicolous fungus Monodictys putredinis” (J Nat Prod, 2007)
